Yeast life ext: compounds extending yeast replicative lifespan, primary screen, S. cerevisiae, OD615. S. cerevisiae growth with nicotinamide; deaD strain in restrictive glucose medium. inhibition of the nicotinamide effect, % at 10 µM. 130,000 tested, 0.68% active. AID 775, 2007;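 active = inhibition above a set limit, placed 3 SD over the median of all compounds, cut at about 26% in these data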;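 note: 0% = nicotinamide-treated wells and 100% = cells grown without nicotinamide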
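Assay system: engineered S. cerevisiae DeaD replicative-lifespan strain, galactose-grown log-phase cells; medium: restrictive CSMM-D dextrose medium; also added: nicotinamide, 1.5 mM, co-present with compound; schedule: 48 h compound exposure at 30 °C, humidified; detection: absorbance at 615 nm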
Measles CPE: compounds protecting cells from measles virus cytopathic effect, primary screen, measles RdRp inhibitor project, single point, MLSMR library, absorbance; Measles virus-infected cells, CPE protection; protection (pct of control), % at 4 µM; 140,000 tested, 1.5% active; in the data active = protection mostly above about 24%, no sharp cut-off; inactive = mostly below about 26%
Yeast growth inh: growth inhibitors of yeast BB579 in restrictive medium, primary screen, yeast lifespan-shortening project, S. cerevisiae; OD615, 48 h; inhibition, % at 10 µM; 140,000 tested, 0.51% active;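 active = inhibition above a set limit, 3 SD over the mean compound inhibition, cut at about 44% in these data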
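Assay system: S. cerevisiae DeaD strain BB579 yeast. Medium: CSMM-D restrictive synthetic medium containing dextrose (glucose). Times: 4 h cell preincubation, 48 h compound exposure, 30 °C humidified. Signal: OD615 turbidity measurement. Benchmarks: positive control amphotericin B 10 µg/mL.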
hDAT+cocaine: changed hDAT dopamine uptake under cocaine IC80, either direction, primary screen, cocaine antagonist project, cell-based, LLC-PK1 hDAT, [14C]-dopamine uptake, MLSMR; Sodium-dependent dopamine transporter (Homo sapiens), Q01959; LLC-PK1 hDAT cells, [14C]-dopamine uptake with cocaine IC80; actives deviate in either direction; B-score at 10 µM; 110,000 tested, 1.3% active;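 active = Z score or B-score, a plate-position-corrected score, falls beyond the plate's 99.7% confidence bounds, in either direction; inactive = both scores lie inside the 99.7% bounds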;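 note: scored against the spread of the other compound wells on the same plate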
Target sequence (Q01959 whole entry, looked up): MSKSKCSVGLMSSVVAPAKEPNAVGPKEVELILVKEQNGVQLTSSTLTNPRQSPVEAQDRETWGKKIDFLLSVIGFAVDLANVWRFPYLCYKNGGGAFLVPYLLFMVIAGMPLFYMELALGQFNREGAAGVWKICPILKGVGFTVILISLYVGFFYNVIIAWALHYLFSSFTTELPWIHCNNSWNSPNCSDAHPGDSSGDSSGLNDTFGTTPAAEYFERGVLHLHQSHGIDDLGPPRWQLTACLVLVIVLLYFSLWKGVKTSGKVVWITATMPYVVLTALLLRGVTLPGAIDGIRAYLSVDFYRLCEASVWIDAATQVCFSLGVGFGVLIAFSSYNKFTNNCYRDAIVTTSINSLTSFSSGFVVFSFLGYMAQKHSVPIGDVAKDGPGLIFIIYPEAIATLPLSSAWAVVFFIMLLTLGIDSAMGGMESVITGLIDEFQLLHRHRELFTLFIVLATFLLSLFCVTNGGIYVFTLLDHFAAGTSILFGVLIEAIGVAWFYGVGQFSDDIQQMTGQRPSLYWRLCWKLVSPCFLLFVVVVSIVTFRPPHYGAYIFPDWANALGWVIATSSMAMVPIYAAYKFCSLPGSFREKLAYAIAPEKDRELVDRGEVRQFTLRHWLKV
RAM inhibit: inhibitors of the yeast RAM network, primary screen, dse1pr::URA3 reporter, 5-FOA selection; S. cerevisiae dse1pr::URA3 reporter, 5-FOA growth OD615, 2 d; analog-sensitive cbk1-as2 kinase mutant strain; inhibition, % at 50 µM; 190,000 tested, 1.8% active; AID 868, 2007;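 active = inhibition above a set limit, 3 SD over mean compound inhibition, cut at about 8.4% in these data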;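 note: 0% = DMSO-only wells with no growth and 100% = 10 µM 1-NA-PP1 full growth; inhibition rescues growth on 5-FOA so higher OD means more RAM inhibition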
WT yeast gro inh: growth inhibition of WT strain, primary screen, mitochondrial fusion inhibitor project, WT and mutant strains, chemical genetic. mitochondrial fusion phenotypic screen. inhibition, % at 10 µM. 190,000 tested, 2.1% active; in the data active = inhibition above about 58%; tested in S. cerevisiae
An asterisk follows results filed as active; / = no result shown. Most compounds without a hit are left out; they make up all but 6.1% or so of the library.

SMILES	Yeast life ext	Measles CPE	Yeast growth inh	hDAT+cocaine	RAM inhibit	WT yeast gro inh
O=C(N1CCOCC1)N1CCN(C(c2ccccc2)c2ccccc2)CC1	-7	5	-22	1.6	0	95*
CCC(CC)c1nnc(NC(=O)c2cc(-c3ccccc3)nc3ccccc23)s1	-1	12	-15	/	4	9
COc1ccc(NC(=O)c2ccc(C(=O)c3cc(OC)ccc3OC)cc2)cc1	16	1	-34	-0.69	2	7
Cn1c(O)c(C2=c3ccccc3=NC2=O)[nH]c1=S	14	12	-14	/	1	5
CCOc1cc(C)c(C(C)C)cc1S(=O)(=O)NCc1ccccn1	59*	30	-45	-0.69	3	35
CCS(=O)(=O)c1ccc2c(c1)N(S(=O)(=O)c1ccc(Cl)cc1)CC(C(=O)O)O2 (stereo unspecified)	/	/	/	/	2	-7
CNC(=O)OCc1cccc(COC(=O)NC)n1	-4	46*	-19	/	3	13
Cc1ccccc1CN(c1ccc(C(=O)N2CCc3ccccc3C2)cc1)S(C)(=O)=O	-9	5	-6	-3.2*	0	6
CC(=O)c1cccc(NC(=O)c2nc(-c3ccccc3)oc2C)c1	/	/	/	/	3	-4
COc1ccccc1Oc1nc2c(c(=O)n(Cc3ccccc3F)c(=O)n2C)n1C	-10	9	-64	0.81	10*	39
CCC(=O)Nc1ccc(C(=O)CSc2nnc(-c3ccccc3F)n2CCc2ccccc2)cc1	1	/	-27	/	7	26
Cc1ccc(NC(=O)c2cc(NC(=O)CCC(=O)O)ccc2N2CCCCC2)cc1	-9	8	-31	0.44	9.0*	1
Cc1cc(C)c2[nH]c(=O)c(CN(CC3CCCO3)C(=O)c3cnccn3)cc2c1 (stereo unspecified)	-5	26	-6	2.5*	-1	-10
O=C(Nc1nc(-c2ccccc2)ns1)c1cccs1	-15	33*	-36	-1.2	3	-1
Cc1ccc(CC2CC(=O)N(C(Cc3ccccc3)C(=O)O)C2=O)cc1 (stereo unspecified)	/	/	/	/	1	-5
C/C(=N/NC(=O)C1CCCCC1)c1ccc([N+](=O)[O-])cc1	0	16	-37	/	0	-17
Cc1ccc(C2CC(c3ccc(F)cc3)Nc3nc(N)nn32)cc1 (stereo unspecified)	-9	3	-14	-1.4	1	4
COCCn1c(SCC(=O)Nc2ccc(C)cc2)nc2c(oc3ccccc32)c1=O	85*	3	-36	/	2	3
CCCn1c2c(c(O)c(C(=O)Nc3nccs3)c1=O)CCCC2	-9	27	20	-1.1	3	76*
Cc1ccc(NC(=O)CN(C)S(=O)(=O)c2cccc3cccnc23)cc1	-9	49*	15	1.1	1	7
CCN1CCN(c2cc(-c3ccccc3)nc3cc(-c4cccc(F)c4)nn23)CC1	/	8	-66	1.1	-1	82*
C/C(N)=C(/C#N)C(=O)CSc1nnnn1-c1ccc(C)cc1	-3	11	24	1.2	3	5
CCc1ccc(NC(=O)C(C)OC(=O)c2ccc(N3CCCC3)c([N+](=O)[O-])c2)cc1 (stereo unspecified)	-5	5	-21	/	2	2
O=C(COC(=O)c1cc(Br)c(Br)s1)NCCC1=CCCCC1	1	25	-20	/	4	10
Cc1nnc(SCC(=O)NC(C)(C)C)n1CCc1ccccc1	/	2	-1	-0.47	1	11
SMILES	Yeast life ext	Measles CPE	Yeast growth inh	hDAT+cocaine	RAM inhibit	WT yeast gro inh
CN(C)c1ccc(/C=N/NC(=S)NCc2ccccc2)cc1	-13	2	-27	-0.51	0	70*
CCCn1c(SCC(=O)Nc2ccc(C(=O)Nc3ccccc3OC)cc2)n[nH]c1=O	/	/	/	/	9.2*	-20
Cc1cc(NC(=O)CN2C(=O)CC(c3ccco3)Sc3ccccc32)no1 (stereo unspecified)	-8	42*	-14	0.52	0	0
COCCN(C(=S)Nc1ccc(C(C)C)cc1)C(C)c1cccs1 (stereo unspecified)	/	/	/	/	2	63*
O=C1C(N2CCOCC2)=C(n2nnc3ccccc32)C(=O)c2ccccc21	0	7	20	-3.9*	0	26
O=C(Oc1ccc2c(c1)O/C(=C\c1ccncc1)C2=O)c1ccccc1	23	40*	-41	/	-1	-13
COc1ccc(CC(=O)N2CCN(c3ccccn3)CC2)cc1	-2	7	-28	-0.0088	3	1
CC(/C=C/c1ccccc1)=N\NC(=S)NC(C)C	/	/	/	/	1	71*
CCCC(=O)NCc1cc(-c2nn(C)c(=O)c3ccccc23)ccc1OC	/	/	/	/	0	2
CCc1cccc(CC)c1NC(=S)NCc1nc2ccccc2[nH]1	/	/	/	/	2	9
O=c1cc(N2CCCCC2)c(-c2ccccc2)nn1Cc1ccc(F)cc1	/	/	/	/	2	83*
CCOc1cccc2sc(N(CCN(CC)CC)C(=O)c3cccc([N+](=O)[O-])c3)nc12	/	/	/	/	1	-2
Cc1cc(C)c2c(N)c(C(=O)NC3CCCC3)sc2n1	/	/	/	/	0	-12
Nc1ccc(C(=O)OCC(=O)N2c3ccccc3Sc3ccccc32)cc1[N+](=O)[O-]	5	33*	-48	/	1	-8
Cc1cc(Nc2ccccc2)nc(-c2ccccc2O)n1	-25	18	-17	1	0	0
CCCCCC1CC1C(=O)N/N=C/c1ccc(N(C)C)cc1 (stereo unspecified)	42*	7	-36	0.87	1	1
NNC(=O)/C(=N/Nc1ccccc1)S(=O)(=O)c1ccc(Cl)cc1	7	4	-67	/	2	69*
CCn1c(=O)c2c(O)cc(=O)oc2c2ccccc21	42*	3	-2	-0.015	4	-7
CCOc1ccccc1NC(=O)C(OC(=O)c1ccccc1O)c1ccccc1 (stereo unspecified)	1	11	-49	/	8.9*	21
CCOC(=O)c1cnc(SC)nc1Oc1cccc(NC(=O)c2cccc(Cl)c2Cl)c1	0	7	-75	1.5	9.4*	9
COc1ccc(N2CCN(C(=S)NC(C)c3ccccc3)CC2)cc1 (stereo unspecified)	/	/	/	/	3	11
O=S1(=O)C=C(Oc2ccc3ccccc3c2)c2ccccc21	-14	66*	-4	-1.5	2	38

Assay outcomes (PubChem BioAssay)
